Screening data deposited in PubChem by The Scripps Research Institute Molecular Screening Center.
A selection: hits, their analogues and other compounds. The true share with any hit is near 2.8%.
pPAFAH FP inh = pPAFAH enzyme inhibitors, primary screen, biochemical, fluorescence polarization, human. Platelet-activating factor acetylhydrolase (Homo sapiens), Q13093. recombinant pPAFAH, FP-rhodamine probe fluorescence polarization. inhibition, % at 3.39 µM. actives 1.5% (n = 330,000);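 active = inhibition above the mean inhibition across the screen plus 3 SD, cut at about 25% in these data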;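 also: inhibitors block binding of the rhodamine activity-based probe so polarization drops; 0% = enzyme with DMSO and 100% = wells lacking pPAFAH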
PAFAH2 inh = PAFAH2 enzyme inhibitors, primary screen, biochemical, fluorescence polarization, human; Platelet-activating factor acetylhydrolase 2, cytoplasmic (Homo sapiens), Q99487; recombinant PAFAH2, FP-rhodamine activity probe; inhibition, % at 3.39 µM; actives 0.99% (n = 340,000);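 active = inhibition above the mean over all tested compounds plus 3 SD, cut at about 30% in these data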;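 also: inhibitors block probe labeling of enzyme so polarization drops; 0% = enzyme with DMSO and 100% = wells lacking PAFAH2 protein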
PAFAH1B3 FP inh = PAFAH1B3 enzyme inhibitors, primary screen, biochemical, fluorescence polarization, human. Platelet-activating factor acetylhydrolase IB subunit alpha1 (Homo sapiens), Q15102. recombinant PAFAH1B3, FP-rhodamine probe. inhibition, % at 3.39 µM. actives 0.28% (n = 340,000). AID 492972, 2010;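 active = inhibition above the screen-wide average of all tested compounds plus 3 SD, cut at about 25% in these data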;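 also: 0% = enzyme with DMSO only and 100% = wells lacking PAFAH1B3 protein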
ASAP1 inh = inhibitors of human ASAP1 ArfGAP activity, primary screen, biochemical, fluorescence polarization; Arf-GAP with SH3 domain, ANK repeat and PH domain-containing protein 1 (Homo sapiens), …; ASAP1-stimulated ARF1 GTP hydrolysis, GDP FP detection; inhibition, % at 16.5 µM; actives 0.19% (n = 360,000); in the data active = inhibition above about 25%;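 also: 0% = vehicle with enzyme and substrate and 100% = no enzyme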
PAFAH1B2 FP inh = PAFAH1B2 enzyme inhibitors, primary screen, biochemical, fluorescence polarization, human | Platelet-activating factor acetylhydrolase IB subunit alpha2 (Homo sapiens), P68402 | recombinant PAFAH1B2, FP-rhodamine activity probe | inhibition, % at 3.39 µM | actives 1.2% (n = 340,000);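 active = inhibition above the mean of all tested compounds plus 3 SD, cut at about 24% in these data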;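 also: 0% = enzyme with DMSO and 100% = wells lacking PAFAH1B2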
Target sequence (P68402 whole entry, looked up): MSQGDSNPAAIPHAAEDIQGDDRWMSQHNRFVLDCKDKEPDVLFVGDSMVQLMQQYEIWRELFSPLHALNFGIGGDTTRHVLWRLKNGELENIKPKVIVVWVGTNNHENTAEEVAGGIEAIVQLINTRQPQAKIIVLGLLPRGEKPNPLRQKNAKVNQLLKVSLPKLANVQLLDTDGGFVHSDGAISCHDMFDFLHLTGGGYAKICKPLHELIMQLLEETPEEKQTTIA
ARFGAP1 inhibitor = inhibitors of rat ARFGAP1 GAP activity, primary screen, biochemical, fluorescence polarization, GDP tracer. actives 0.26% (n = 360,000). AID 651572, 2012. ADP-ribosylation factor GTPase-activating protein 1 (Rattus norvegicus), Q62848. inhibition, % at 16.5 µM. Arfgap1-stimulated ARF1 GTP hydrolysis, GDP FP detection;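 active = inhibition above a per-plate limit, mean inhibition of low control wells plus 3 SD, cut at about 25% in these data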;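 also: 0% = DMSO wells with enzyme and 100% = wells lacking Arfgap1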
Target sequence (Q62848 1-136 limits assumed): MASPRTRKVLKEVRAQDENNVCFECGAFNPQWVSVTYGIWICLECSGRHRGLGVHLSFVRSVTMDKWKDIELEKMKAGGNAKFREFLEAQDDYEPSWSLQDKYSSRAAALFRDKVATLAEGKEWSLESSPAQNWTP
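Material: rat Arfgap1 GAP domain (His6, aa 1-136), purified enzyme. Also added: human ARF1(Δ1-17)-GTP substrate. Compound dosing: 16.5 µM single point, 1.26% DMSO. Timing: enzyme reaction 120 min at 25 °C after 20 min preincubation. Signal: GDP detection by fluorescence polarization. Read-out basis: percent inhibition of GAP-stimulated GDP formation, scaled between DMSO and no-Arfgap1 medians.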
pPAFAH FP conf = pPAFAH (PLA2G7) enzyme inhibitors, confirmation, biochemical, fluorescence polarization, human. shares compounds with pPAFAH FP inh. recombinant pPAFAH, FP-Rh probe fluorescence polarization. inhibition, % at 3.39 µM. actives 72% (n = 2,300). AID 463230, 2010;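 active = mean inhibition of the triplicate above the hit cutoff set for the earlier primary screen, cut at about 25% in these data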;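 also: 0% = enzyme with DMSO and 100% = wells lacking pPAFAH enzyme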
An asterisk follows results filed as active; · = not tested or not shown.

SMILES | pPAFAH FP inh | PAFAH2 inh | PAFAH1B3 FP inh | ASAP1 inh | PAFAH1B2 FP inh | ARFGAP1 inhibitor | pPAFAH FP conf
OCCOCCNc1ncnc2c1c(-c1ccccc1)cn2-c1ccccc1 | 34.6* | 0.6 | 5.7 | -2.4 | 2.6 | 8.3 | 22.3
CCC(C)(C)NC(=O)C(c1ccc(OC)cc1)N(C(=O)CCC(=O)Nc1cc(C)on1)C(C)(C)C (centres undefined) | 9.6 | -8.5 | 1.4 | 2.9 | -5.5 | -3.1 | ·
O=C(COC(=O)c1ccc(Cl)nc1)Nc1ccc2c(c1)OCCO2 | 2.3 | 4.7 | 2.5 | 4.1 | 2.1 | 12.6 | ·
Cc1cc2nc(C(C)(C)C)c(Cc3ccsc3)n2c(C)c1Br | · | · | · | 12.2 | · | -7.2 | ·
O=C1NC(=O)C(c2ccccc2[N+](=O)[O-])=C1Nc1ccc(O)c(Cl)c1 | 44.5* | 11.7 | 8.0 | 5.1 | -0.2 | 11.0 | 6.1
CC(=O)Nc1cccc(/C(C)=N/NS(=O)(=O)c2ccc(C)cc2)c1 | 1.8 | -5.2 | 3.0 | 1.7 | 2.3 | 14.8 | ·
Cc1c(N/C(=N/S(=O)(=O)c2ccc(Cl)cc2)c2ccccc2)c(=O)n(-c2ccccc2)n1C | 82.1* | · | · | 2.3 | · | 2.6 | -6.7
O=C(O)CCNc1cc(N2CCN(C(=O)c3ccco3)CC2)c2noc3c2c1C(=O)c1ccccc1-3 | 74.3* | -15.9 | -7.9 | 0.0 | -1.5 | 14.0 | 45.4*
COc1ccc(C(=O)OCC(=O)Nc2ccc(OC)c(S(=O)(=O)N3CCCCC3)c2)cc1[N+](=O)[O-] | · | 15.5 | -1.0 | 8.4 | 0.9 | 11.0 | ·
CCOc1ccc(NS(=O)(=O)c2cc(C(=O)N3CCCC3)ccc2Cl)cc1 | 1.6 | -0.6 | 1.1 | -6.1 | 1.5 | 4.0 | ·
CCOC(=O)C1(C)C=C(Nc2ccc(O)cc2)C(=O)N1c1ccc(O)cc1 (centres undefined) | 70.1* | 7.2 | 8.2 | -3.2 | 2.5 | -5.6 | 1.5
Oc1ccc(-c2csc(Nc3ccccn3)n2)cc1O | 40.5* | 11.4 | 21.4 | 6.7 | 4.5 | 5.5 | 31.8*
N#CCCN(CCC#N)C(=O)C1c2ccccc2Oc2ccccc21 | 65.2* | 27.4 | 17.6 | 1.9 | 21.4 | -4.1 | 1.8
C(=C\c1ccco1)/C1=NN(c2ccccc2)C(c2ccco2)C1 (centres undefined) | 39.6* | 3.9 | 2.8 | · | -1.4 | · | 15.3
Cc1cc(NC(=O)CSc2nnc3ccc(-c4ccccc4)nn23)no1 | · | · | · | 0.4 | · | 12.8 | ·
Cc1cccc(Nc2nc(-c3ccc(O)c(O)c3)cs2)n1 | 50.8* | 7.4 | 21.3 | 4.0 | 2.3 | 7.4 | 28.2*
O=C(N/C=C/c1ccccc1)c1ccccc1 | 6.0 | -5.3 | -1.1 | 5.6 | 3.4 | 13.0 | ·
Nc1c(C(=O)NC2CC2)sc2nc3c(c(-c4ccco4)c12)CC/C3=C/c1ccco1 | 88.5* | 46.1* | 56.3* | · | 28.1* | · | 47.7*
COC(=O)c1cc(S(=O)(=O)Nc2cccc(-c3ccno3)c2)c[nH]1 | · | · | · | 13.7 | · | 5.0 | ·
COc1ccccc1OCC(=O)OC/C(O)=C(\C#N)c1nc2ccccc2[nH]1 | 6.3 | -4.5 | 10.0 | -1.5 | 2.3 | -11.0 | ·
COc1ccc(NS(=O)(=O)c2ccc3c(c2)[C@H]2C=CC[C@H]2[C@@H](c2ccc(C(=O)O)cc2)N3)cc1 | 73.5* | 68.1* | 45.9* | 5.3 | 30.7* | -12.4 | 66.1*
Oc1cccc(C=Nc2cccc3ccccc23)c1O | 75.7* | 26.9 | 28.3* | 16.3 | 9.0 | 7.5 | 8.2
Cc1ccc(S(=O)(=O)N2CCN(C(=O)COC(=O)c3ccccn3)CC2)c(C)c1 | 43.8* | 4.2 | 3.7 | 15.4 | 3.2 | -1.2 | 0.2
C=Cn1cc[n+](CC(=O)c2ccc(Br)s2)c1 | 2.5 | 5.0 | 5.5 | -4.7 | 1.4 | 4.6 | ·
COc1ccc(CN(C)[C@H]2C[C@H]3c4[nH]c5ccccc5c4CCN3C[C@H]2[C@H](C)O)cc1 | · | · | · | 1.5 | · | 3.7 | ·
